Source: paper PMC4269301 (International journal of peptide research and therapeutics, 2014)
Square brackets hold non-standard residues; d marks the D form. Ends that are not written are not given here. Peptide text beside a SMILES is read from it. Nle = CCCC[C@H](N)C(=O)O

Experiments:
GRK5 [1] = biological target: T1, GRK5 (Homo sapiens, UniProt P34947); assay: GRK5 phosphorylation of light-activated rhodopsin; assay type: biochemical; conditions: for inhibition at 100 µM: read-out: % Inhibition (100 μM) of GRK5 phosphorylation of rhodopsin; for Inhibition of GRK5 phosphorylation of rhodopsin: peptides 10, 30 and 100 μM, four or more experiments in duplicate; for % Inhibition (100 μM) of GRK5 phosphorylation of rhodopsin: 100 μM peptide, 0.5 μM light-activated rhodopsin, 100 μM ATP, 5 min
[2] = biological target: Human His6-tagged GRK5 (human) (UniProt P34947)
GRK2 [3] = biological target: T2, GRK2 (Homo sapiens, UniProt P25098, S670A); assay: GRK2 phosphorylation of tubulin; assay type: biochemical; conditions: for Effect on GRK2 phosphorylation of tubulin, basal activity: 60 min
T2 sequence (P25098 1-689 S670A): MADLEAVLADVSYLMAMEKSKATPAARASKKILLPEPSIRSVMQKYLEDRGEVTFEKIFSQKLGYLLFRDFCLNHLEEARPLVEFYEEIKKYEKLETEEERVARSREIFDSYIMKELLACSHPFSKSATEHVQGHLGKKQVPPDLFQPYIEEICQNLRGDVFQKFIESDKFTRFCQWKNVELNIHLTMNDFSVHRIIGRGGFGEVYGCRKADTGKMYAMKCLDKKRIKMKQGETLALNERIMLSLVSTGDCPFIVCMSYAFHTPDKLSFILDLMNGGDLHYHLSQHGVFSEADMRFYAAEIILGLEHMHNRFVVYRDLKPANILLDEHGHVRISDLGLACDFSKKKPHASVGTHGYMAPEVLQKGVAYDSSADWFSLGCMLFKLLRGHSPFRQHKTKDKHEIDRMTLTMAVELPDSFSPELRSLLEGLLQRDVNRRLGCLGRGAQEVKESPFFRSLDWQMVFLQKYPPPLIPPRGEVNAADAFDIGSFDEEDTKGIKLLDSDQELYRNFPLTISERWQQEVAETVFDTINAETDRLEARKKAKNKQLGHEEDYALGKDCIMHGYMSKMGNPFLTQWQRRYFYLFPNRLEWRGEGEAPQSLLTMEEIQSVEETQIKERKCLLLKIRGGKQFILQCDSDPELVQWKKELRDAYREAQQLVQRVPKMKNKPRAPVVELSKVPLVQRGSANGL
Method in brief: (§1)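 Bovine brain tubulin 500 nM with 100 nM GRK2 (His₆, S670A, Sf9-expressed) or human His₆-GRK5; 20 mM Tris pH 7.5, 1 mM EDTA, 10 mM MgCl₂, 5 μM DTT, 100 μM [γ³²P]ATP; 60 min, 30 °C. 12 % SDS-PAGE; ³²P-tubulin counted from excised bands or by autoradiogram densitometry. Mean ± SEM, ≥4 experiments in duplicate, % of control; one-way ANOVA.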

GRK5 [4] = biological target: T1, GRK5; assay: GRK5 phosphorylation of tubulin; assay type: biochemical; conditions: for % inhibition of GRK5 phosphorylation of tubulin: 100 μM peptide, 100 nM GRK5, 60 min; for % inhibition of GRK5 phosphorylation of tubulin / Effect on GRK5 phosphorylation of tubulin, basal activity: 0.5 μM tubulin, 30 °C; for Effect on GRK5 phosphorylation of tubulin, basal activity: 60 min
Method in brief: as §1

GRK6 = GRK6 phosphorylation of light-activated rhodopsin; assay type: biochemical, human; conditions: peptides 10, 30 and 100 μM; four or more experiments in duplicate
Method in brief: (§2)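 Light-activated (475 nm, 30 s) rhodopsin, 0.5 μM, from urea-stripped bovine ROS. Kinase was purified GRK2 (His₆, S670A, Sf9/baculovirus, Ni-IMAC) or N-terminal His₆ full-length human GRK6, at 10–100 nM. Buffer: 20 mM Tris pH 7.5, 10 mM MgCl₂, 1 mM EDTA, 100 μM [γ³²P]ATP; peptides in DMSO (2–4 %). Ran 5 min, then SDS-PAGE and autoradiography. ≥4 experiments in duplicate, % of control.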

GRK7 = biological target: T3, GRK7 (Homo sapiens, UniProt Q8WTQ7); assay: GRK7 phosphorylation of light-activated rhodopsin; assay type: biochemical; conditions: for Inhibition of GRK7 phosphorylation of rhodopsin: peptides 10, 30 and 100 μM, four or more experiments in duplicate
T3 sequence (Q8WTQ7 1-553): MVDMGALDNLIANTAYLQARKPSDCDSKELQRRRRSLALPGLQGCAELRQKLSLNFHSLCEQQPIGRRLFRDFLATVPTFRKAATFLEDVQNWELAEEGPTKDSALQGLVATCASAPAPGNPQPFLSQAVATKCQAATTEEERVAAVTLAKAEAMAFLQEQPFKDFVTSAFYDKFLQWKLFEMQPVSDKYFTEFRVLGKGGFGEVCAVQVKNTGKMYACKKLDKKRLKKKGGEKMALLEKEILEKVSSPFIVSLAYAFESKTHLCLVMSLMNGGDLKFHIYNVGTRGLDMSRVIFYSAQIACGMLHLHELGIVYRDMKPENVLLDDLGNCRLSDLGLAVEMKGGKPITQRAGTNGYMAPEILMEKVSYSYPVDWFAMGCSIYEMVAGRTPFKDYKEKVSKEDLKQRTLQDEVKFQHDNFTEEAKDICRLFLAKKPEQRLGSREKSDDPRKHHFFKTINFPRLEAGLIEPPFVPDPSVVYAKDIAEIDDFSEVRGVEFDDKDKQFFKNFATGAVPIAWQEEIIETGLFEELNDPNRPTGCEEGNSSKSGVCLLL
Method in brief: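 Substrate is urea-stripped bovine rod outer segment rhodopsin (0.5 μM in reaction buffer; 0.5–4 μM per legend), light-activated at 475 nm for 30 s. Peptides are dissolved in DMSO (2–4% final) and quantified by A280. Results are normalised to the no-peptide control as mean ± SEM.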

GRK2 [5] = biological target: T2, GRK2; assay: GRK2 phosphorylation of light-activated rhodopsin; assay type: biochemical; conditions: peptides 10, 30 and 100 μM; four or more experiments in duplicate
Method in brief: as §2

T1 sequence (P34947 whole entry): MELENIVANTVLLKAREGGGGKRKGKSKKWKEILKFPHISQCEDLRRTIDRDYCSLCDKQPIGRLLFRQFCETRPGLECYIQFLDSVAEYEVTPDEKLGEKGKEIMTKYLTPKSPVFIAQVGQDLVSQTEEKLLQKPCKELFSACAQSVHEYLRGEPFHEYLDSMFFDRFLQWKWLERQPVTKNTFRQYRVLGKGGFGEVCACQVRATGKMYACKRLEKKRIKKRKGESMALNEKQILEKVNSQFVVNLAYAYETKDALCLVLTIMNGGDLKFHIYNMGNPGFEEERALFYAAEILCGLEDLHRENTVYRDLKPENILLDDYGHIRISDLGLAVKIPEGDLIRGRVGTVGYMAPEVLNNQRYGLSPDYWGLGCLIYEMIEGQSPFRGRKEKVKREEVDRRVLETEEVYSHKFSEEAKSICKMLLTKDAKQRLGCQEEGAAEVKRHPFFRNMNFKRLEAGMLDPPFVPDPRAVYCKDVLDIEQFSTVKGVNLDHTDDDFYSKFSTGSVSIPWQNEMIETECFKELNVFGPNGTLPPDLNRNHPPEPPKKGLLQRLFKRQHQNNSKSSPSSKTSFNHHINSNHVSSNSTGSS
Chain of Human His6-tagged GRK5 (human) (P34947 whole entry): as above

For `CCCC[C@H](NC(=O)[C@H](CO)NC(C)=O)C(=O)N[C@@H](Cc1ccccc1)C(=O)N[C@@H](Cc1ccccc1)C(=O)N[C@@H](CC(=O)O)C(=O)N[C@@H](CCCNC(=N)N)C(=O)N[C@@H](Cc1ccccc1)C(=O)N[C@@H](CC(C)C)C(=O)N[C@@H](C)C(=O)N[C@@H](Cc1c[nH]c2ccccc12)C(=O)N[C@@H](CCCCN)C(=O)N[C@@H](Cc1c[nH]c2ccccc12)C(=O)N[C@@H](CC(C)C)C(=O)N[C@@H](CCC(=O)O)C(=O)N[C@@H](CCCNC(=N)N)C(N)=O` [Peptide Q172A] (Ac-S[Nle]FFDRFLAWKWLER-NH2), the IC50 (GRK5 [1]) was 15.1 ± 7.3 µM and the inhibition at 100 µM (GRK5 [1]) was 95%.

`CCCC[C@H](NC(=O)[C@H](CO)NC(C)=O)C(=O)N[C@@H](Cc1ccccc1)C(=O)N[C@@H](Cc1ccccc1)C(=O)N[C@@H](CC(=O)O)C(=O)N[C@@H](CCCNC(=N)N)C(=O)N[C@@H](Cc1ccccc1)C(=O)N[C@@H](CC(C)C)C(=O)N[C@@H](CCC(N)=O)C(=O)N[C@@H](Cc1c[nH]c2ccccc12)C(=O)N[C@@H](CCCCN)C(=O)N[C@@H](Cc1c[nH]c2ccccc12)C(N)=O` [Peptide T3] (Ac-S[Nle]FFDRFLQWKW-NH2) showed an IC50 (GRK5 [1]) of 6.1 ± 4.4 µM and an inhibition at 100 µM (GRK5 [1]) of 97%.

Work on α9 (164–178) peptide of GRK5 yielded a GRK5 phosphorylation of light-activated rhodopsin: IC50 of inhibition [2] of 15.9 µM.

With `CCCC[C@H](NC(=O)[C@H](CCC(=O)O)NC(=O)[C@H](CC(N)=O)NC(=O)[C@H](CCC(N)=O)NC(=O)[C@H](Cc1c[nH]c2ccccc12)NC(=O)[C@@H]1CCCN1C(=O)[C@@H](NC(=O)[C@H](CO)NC(=O)[C@@H](NC(C)=O)C(C)C)[C@@H](C)CC)C(=O)N[C@H](C(=O)N[C@@H](CCC(=O)O)C(N)=O)[C@@H](C)CC` [α10] (Ac-VSIPWQNE[Nle]IE-NH2) the “Inhibition of GRK5 phosphorylation of rhodopsin” value (GRK5 [1]) was “inhibited”, the “Effect on GRK2 phosphorylation of tubulin, basal activity” value (from here on “Effect on GRK2 phosphorylation”) (GRK2 [3]; 0.5 μM tubulin, 30 °C) was “not significant” and the “% inhibition of GRK5 phosphorylation of tubulin” value (GRK5 [4]) was ~ 45%. The “Inhibition of GRK6 phosphorylation of rhodopsin” value (GRK6) was “inhibited”, the “Inhibition of GRK7 phosphorylation of rhodopsin” value (GRK7) was “inhibited” and the “Inhibition of GRK2 phosphorylation of rhodopsin” value (GRK2 [5]) was “less inhibition”.

With Ac-FFDAFLQWK-NH2 [Peptide T5] the “% Inhibition (100 μM) of GRK5 phosphorylation of rhodopsin” value (GRK5 [1]) was 22%.

In the case of MELENIVANTVLLKAR-NH2 [N-Ter], the IC50 (GRK5 [1]) is reported as 5 to 10 µM, the “Inhibition of GRK5 phosphorylation of rhodopsin” value (GRK5 [1]) is reported as “reasonably potent inhibitor” and the “Effect on GRK2 phosphorylation” value (GRK2 [3]; 0.5 μM tubulin, 30 °C) is reported as “no significant effect”. For the same compound, the “Effect on GRK5 phosphorylation of tubulin, basal activity” value (GRK5 [4]) was “no significant effect”, the “Inhibition of GRK6 phosphorylation of rhodopsin” value (GRK6) was “less potent inhibitor” and the IC50 (GRK7) was 5 to 10 µM. For the same compound, the “Inhibition of GRK7 phosphorylation of rhodopsin” value (GRK7) was “reasonably potent inhibitor” and the “Inhibition of GRK2 phosphorylation of rhodopsin” value (GRK2 [5]) was “less potent inhibitor”.

With “Ac-ILENLKDCGLF-NH2 [TCT, reference compound]” the IC50 (GRK5 [1]) was ~10 µM, the “Inhibition of GRK5 phosphorylation of rhodopsin” value (GRK5 [1]) was “showed inhibition” and the “Effect on GRK2 phosphorylation” value (GRK2 [3]; 0.5 μM tubulin, 30 °C) was “no significant effect”. For the same compound, the “Effect on GRK5 phosphorylation of tubulin, basal activity” value (GRK5 [4]) was “no significant effect”, the “Inhibition of GRK6 phosphorylation of rhodopsin” value (GRK6) was “showed inhibition” and the “Inhibition of GRK7 phosphorylation of rhodopsin” value (GRK7) was “showed inhibition”. The “Inhibition of GRK2 phosphorylation of rhodopsin” value (GRK2 [5]) was “relatively inactive”.

With “Ac-S[Nle]FFDRFLQWKWAER-NH2 [Peptide L176A]” the “% Inhibition (100 μM) of GRK5 phosphorylation of rhodopsin” value (GRK5 [1]) was 74%.

`CCCC[C@H](NC(=O)[C@H](CO)NC(C)=O)C(=O)N[C@@H](Cc1ccccc1)C(=O)N[C@@H](Cc1ccccc1)C(=O)N[C@@H](CC(=O)O)C(=O)N[C@@H](C)C(=O)N[C@@H](Cc1ccccc1)C(=O)N[C@@H](CC(C)C)C(=O)N[C@@H](CCC(N)=O)C(=O)N[C@@H](Cc1c[nH]c2ccccc12)C(=O)N[C@@H](CCCCN)C(=O)N[C@@H](Cc1c[nH]c2ccccc12)C(=O)N[C@@H](CC(C)C)C(=O)N[C@@H](CCC(=O)O)C(=O)N[C@@H](CCCNC(=N)N)C(N)=O` [Peptide R169A] (Ac-S[Nle]FFDAFLQWKWLER-NH2) was tested, and the IC50 (GRK5 [1]) was 7.2 ± 4.8 µM, the “Inhibition of GRK5 phosphorylation of rhodopsin” value (GRK5 [1]) was “inhibited” and the inhibition at 100 µM (GRK5 [1]) was 98%. The IC50 (GRK2 [3]) was ~30 µM, the “% inhibition of GRK2 phosphorylation of tubulin” value (GRK2 [3]; 100 μM peptide, 0.5 μM tubulin, 100 nM GRK2, 60 min, 30 °C) was 60–80% and the IC50 (GRK5 [4]) was ~30 µM. For the same compound, the “% inhibition of GRK5 phosphorylation of tubulin” value (GRK5 [4]) was 60–80%, the “Inhibition of GRK6 phosphorylation of rhodopsin” value (GRK6) was “inhibited” and the “Inhibition of GRK7 phosphorylation of rhodopsin” value (GRK7) was “inhibited”. The “Inhibition of GRK2 phosphorylation of rhodopsin” value (GRK2 [5]) was “less inhibition”.
